Assay results as given in paper PMC11596327 (Chemistry (Weinheim an der Bergstrasse, Germany), 2023).

Experiments:
[1] = biological target: T1, Caspase-7 wt (Homo sapiens, UniProt P55210); experiment: Fluorometric steady-state kinetics assay; assay type: biochemical; details: C7 pre-saturated with DICA (DICA-C7)
T1 sequence (P55210 24-198 limits assumed): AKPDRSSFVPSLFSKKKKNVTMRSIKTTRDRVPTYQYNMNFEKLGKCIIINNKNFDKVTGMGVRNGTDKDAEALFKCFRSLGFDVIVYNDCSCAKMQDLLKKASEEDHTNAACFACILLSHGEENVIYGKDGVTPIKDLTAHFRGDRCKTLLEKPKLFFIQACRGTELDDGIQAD
T1 sequence (P55210 207-303 limits assumed): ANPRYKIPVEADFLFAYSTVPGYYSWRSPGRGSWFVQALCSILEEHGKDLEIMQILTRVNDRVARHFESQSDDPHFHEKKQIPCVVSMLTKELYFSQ
Outline: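 Fluorometric steady-state kinetic assays on wild-type C7 and wild-type C3. Both IC50 and Ki were derived. Ki came from fitting a non-competitive inhibitor equation. Values are reported with confidence intervals at the 95% level.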

[2] = biological target: T2, C7 wt (Homo sapiens, UniProt P55210); experiment: Fluorometric stopped-flow pre-steady state kinetics assay; assay type: biochemical; details: with increasing concentrations of inhibitor
T2 sequence (P55210 24-198 limits assumed): T1 sequence (P55210 24-198 limits assumed)
T2 sequence (P55210 207-303 limits assumed): T1 sequence (P55210 207-303 limits assumed)
Outline: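 Fluorescence stopped-flow on wild-type caspase-7. Progress curves were recorded with test compound at 6 to 500 uM or with DMSO alone, and a covalent allosteric inhibitor served as the assay-development control. Each curve was fitted individually to a pre-steady-state burst equation plus linear steady-state rate to give burst amplitude and k_burst. SE comes from a 95% confidence interval.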

[3] = biological target: T3, C7 (Homo sapiens, UniProt P55210); experiment: Differential scanning fluorimetry; assay type: binding; details: DICA-saturated C7 plus Ac-DEVD-CMK
T3 sequence (P55210 24-198 limits assumed): T1 sequence (P55210 24-198 limits assumed)
T3 sequence (P55210 207-303 limits assumed): T1 sequence (P55210 207-303 limits assumed)

## O=C(COc1ccc(Cl)cc1Cl)NCCS [DICA, 2-(2,4-Dichlorophenoxy)-N-(2-mercaptoethyl)-acetamide, reference compound]
[1]
  turnover of Ac-DEVD-AFC substrate: no turnover
[2]
  burst amplitude: decrease
  burst phase rate constant (kburst): no change
[3]
  formation of physical enzyme-substrate-inhibitor (ESI) complex: able to physically bind substrate and DICA simultaneously
